# Measurements from different studies.
# Each line is one published result; the experiments were not run side by side.
# MET Y1235D: Hepatocyte growth factor receptor (MET, Homo sapiens, UniProt P08581, Y1235D)
# MET: Hepatocyte growth factor receptor (MET, Homo sapiens, UniProt P08581)
# MET M1250T: Hepatocyte growth factor receptor (MET, Homo sapiens, UniProt P08581, M1250T)
SMILES,target,observed,method,tested at,remaining binding [%]
CN1CCN(c2ccc(Nc3nccc(-c4ccccc4)n3)cc2C(F)(F)F)CC1,MET Y1235D,binding,,10 µM,21
Cc1cnn2ncc(-c3ccnc(N(C)C)n3)c2c1,MET,binding,,1 µM,100
Cc1c(C(=O)O)cc(-c2ccc(C3CCNCC3)cc2)c2ccc(-c3ccc(C(F)(F)F)cc3)cc12,MET,cell-free assay,competition with immobilised ligand,1 µM,100
c1cnn2ncc(-c3ccnc(N4CCC45COC5)n3)c2c1,MET M1250T,binding,,1 µM,41
COc1ncc2cc3ccccc3nc2c1C#N,MET,cell-free assay,competition with immobilised ligand,5 µM,91
CO[C@@H](C)c1c(Nc2ccc([C@@H](N(C)C(=O)C3CCS(=O)(=O)CC3)C(F)(F)F)cc2)cnc2cc(Cl)nn12,MET M1250T,cell-free assay,competition with immobilised ligand,1 µM,100
COc1cnc(Nc2cccc(S(N)(=O)=O)c2)nc1N1CCN(c2ccccc2)CC1,MET,binding,competition with immobilised ligand,1 µM,100
O=C(NCC1CCOCC1)c1n[nH]cc1NC(=O)c1c(F)cccc1F,MET M1250T,binding,competition with immobilised ligand,1 µM,90
F[C@@H]1CCN(c2nccc(-c3cnn4ncccc34)n2)C1,MET Y1235D,binding,,1 µM,100
CN(C)C(=O)Cn1cc(-c2nc([C@@](C)(c3ccc(-c4cnc(N)nc4)cc3)C3CC3)no2)cn1,MET M1250T,cell-free assay,competition with immobilised ligand,1 µM,93
CC(C)(C)c1ccc(-c2nc(CBr)nn2-c2cccc(O)c2)cc1,MET,cell-free assay,competition with immobilised ligand,10 µM,83
CCC(=N\O)/C(C)=C/c1ccc(F)cc1,MET,cell-free assay,competition with immobilised ligand,1 µM,88
O=C(Nc1c[nH]nc1C(=O)NC1CCNCC1)c1cc(F)cc(F)c1,MET,binding,competition with immobilised ligand,1 µM,94
Cn1cc(Cl)c2c(Oc3c(F)cc(Nc4cc(Cl)nc(N)n4)cc3F)ccnc21,MET Y1235D,cell-free assay,competition with immobilised ligand,0.1 µM,91
CNC(=O)[C@@H]1CC[C@@H](n2c(-c3ccc4cnccc4c3)nc3ccc(C(=O)NCc4cccc(C(N)=O)c4)cc32)C1,MET Y1235D,binding,competition with immobilised ligand,1 µM,92
O=C(c1ccc(Nc2ncc(Cl)c(-c3ccc(Cl)s3)n2)cc1)N1CCC(N2CCCC2)CC1,MET Y1235D,binding,competition with immobilised ligand,1 µM,51
C[C@@H]1CN(c2ccc3ncc(-c4ccc5[nH]nc(C6CC6)c5c4)n3n2)C[C@H](C)O1,MET,binding,competition with immobilised ligand,0.5 µM,80
CN(c1nccc(-c2cnn3ncccc23)n1)C1CC1,MET M1250T,binding,,1 µM,100
CC1=C(C#N)[C@@H](c2ccc3[nH]nc(C)c3c2)C(C#N)=C(c2ccc(Cl)cc2)N1,MET,cell-free assay,competition with immobilised ligand,1 µM,17.2
C[C@@H]1CCN(c2nccc(-c3cnn4ncccc34)n2)C1,MET M1250T,binding,,1 µM,98
CC(=O)N1CCC(c2ccc(C(=O)NC3=NCCN3)cc2C(F)(F)F)CC1,MET Y1235D,cell-free assay,competition with immobilised ligand,1 µM,100
Cc1cnc(Nc2ccc(C(=O)N3CCC(N4CCCC4)CC3)cc2)nc1-c1cc2ccccc2s1,MET Y1235D,binding,competition with immobilised ligand,1 µM,72
CCS(=O)(=O)c1cc2cc(C[C@@](O)(CC(C)(C)c3ccc(F)cc3C(N)=O)C(F)(F)F)[nH]c2cn1,MET,cell-free assay,competition with immobilised ligand,1 µM,100
O=C(NCCCN1CCOCC1)c1ccc(Nc2nccc(-c3cc4ccccc4s3)n2)cc1,MET M1250T,binding,competition with immobilised ligand,1 µM,69
Nc1ncc2c(n1)-c1c([nH]c3ccc(C#CC4CC4)cc13)CCCC2,MET,binding,competition with immobilised ligand,1 µM,100
CC1CCCN1c1nccc(-c2cnn3ncccc23)n1 (centres unmarked),MET Y1235D,binding,,1 µM,100
COc1cnc(Nc2cccc(S(N)(=O)=O)c2)nc1N1CCN(c2ccccc2)C(=O)C1,MET M1250T,binding,competition with immobilised ligand,1 µM,98
O=C(c1ccc(Nc2ncc(Cl)c(-c3cc4ccccc4s3)n2)cc1)N1CCC(N2CCCC2)CC1,MET Y1235D,binding,competition with immobilised ligand,1 µM,44
c1cncc(-c2cccc(Nc3nccc(NC4CCCCC4)n3)c2)c1,MET Y1235D,binding,competition with immobilised ligand,10 µM,73
CCN1CCN(Cc2ccc(C(=O)Nc3ccc(C)c(Oc4ccc5c(c4)CC(=O)N5)c3)cc2C(F)(F)F)CC1,MET M1250T,binding,competition with immobilised ligand,1 µM,100
CN(C)c1nccc(-c2cnc3ncccn23)n1,MET M1250T,binding,,1 µM,91
O=C(NCCCN1CCOCC1)c1ccc(Nc2ncc(Cl)c(-c3ccc(Cl)s3)n2)cc1,MET Y1235D,binding,competition with immobilised ligand,1 µM,99
COC(=O)Nc1nc2ccc(C(=O)c3ccccc3)cc2[nH]1,MET,cell-free assay,competition with immobilised ligand,10 µM,32
O=C(c1ccc(Nc2nccc(-c3cc4ccccc4s3)n2)cc1)N1CCC(N2CCCC2)CC1,MET M1250T,binding,competition with immobilised ligand,1 µM,68
CN(C)c1nccc(-c2cnn3ncccc23)n1,MET M1250T,binding,,1 µM,100
